High-throughput results: PubChem BioAssay, several laboratories
MPTP inh: inhibitors of mitochondrial permeability transition pore. isolated mouse mitochondria, Ca2+ swelling absorbance, 30 min. inhibition, % at 10 µM. 360,000 tested, 1.4% active. AID 602449;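 active = inhibition of 50% or more, scaled per plate between neutral and stimulator controls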;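 also: 0% = DMSO wells given calcium and 100% = 1 mM EGTA wells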
EBV gp42 inh: inhibitors of Epstein-Barr virus glycoprotein 42 | 220,000 tested, 0.42% active | Fluorescence polarization binding assay, mP read-out | inhibition, % (tested at 21.74 µM); in the data active = inhibition above about 50%
Target sequence (Q1HVG2 whole entry, looked up): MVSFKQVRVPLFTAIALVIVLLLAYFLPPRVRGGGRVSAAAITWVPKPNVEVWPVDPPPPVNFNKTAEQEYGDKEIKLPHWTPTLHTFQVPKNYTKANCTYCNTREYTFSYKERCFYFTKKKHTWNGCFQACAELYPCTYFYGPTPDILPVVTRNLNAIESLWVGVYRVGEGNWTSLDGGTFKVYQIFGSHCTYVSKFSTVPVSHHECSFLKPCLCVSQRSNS
GRIN3A LBD mod: modulators (binders) of human NR3A ligand-binding domain | NR3A LBD differential scanning fluorimetry, Tm shift; 0% = protein alone, 100% = glycine-bound protein | Tm shift relative to glycine control, % at 25 µM | 340,000 tested, 2.5% active | AID 1259313;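 active = melting temperature shift of at least 10% of the positive control shift, at one fixed dose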
CHOP inhibitor: blocks CHOP induction under ER stress; CHO-K1 CHOP-promoter luciferase, tunicamycin-induced, 15-18 h; inhibition, % at 10 µM; 220,000 tested, 3.8% active;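 active = compounds that reduced the stress-induced luciferase reporter signal by more than about 70% of percent inhibition, limit read from the data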;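 also: 0% = tunicamycin plus vehicle and 100% = wells without tunicamycin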
TbMetRS inhib: blocks T. brucei methionyl-tRNA synthetase activity; purified T. brucei MetRS, ATP depletion, Kinase-Glo luminescence; inhibition, % at 11.9 µM; 360,000 tested, 0.4% active; AID 624268;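 active = inhibition above a per-plate cutoff of the control wells' mean inhibition plus 3 SD, cut at about 5.5% in these data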;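 also: 0% = DMSO wells median and 100% = median of wells with control inhibitor compound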
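Test system – parasite MetRS enzyme · Reagent – substrates ATP, L-methionine and bulk Escherichia coli tRNA · Doses – 11.9 µM compound single dose, 0.9% DMSO · Times – 15 min enzyme-compound preincubation, 2 h reaction, 10 min detection, 25 °C · Signal – Kinase-Glo luminescence, ATP depletion format · Controls – DMSO-only wells as low control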
WT yeast gro inh: growth inhibition of WT yeast, mitochondrial fusion screen. mitochondrial fusion phenotypic screen, WT strain. inhibition, % at 10 µM. 190,000 tested, 2.1% active. AID 1362; in the data active = inhibition above about 58%; tested in S. cerevisiae
Active calls of the source: *; . = no result shown. Most compounds without a hit are left out; they make up all but 6.4% or so of the library.

SMILES	MPTP inh	EBV gp42 inh	GRIN3A LBD mod	CHOP inhibitor	TbMetRS inhib	WT yeast gro inh
CCOC(=O)C1(c2ccccc2)CCN(CCC(=O)Nc2ccc(OC)cc2)CC1	0	.	.	.	0	.
NS(=O)(=O)c1ccc(N=Cc2c(O)n(C3CCCCC3)c(=O)n(C3CCCCC3)c2=O)cc1	6	-28	14*	112*	0	96*
COc1ccc(/C=N\N=C(N)N)cc1	0	7	-3	1	0	-4
Cc1nc2ccccc2c(=O)n1-c1cccc(C(F)(F)F)c1	0	.	2	.	-1	.
CCCC/C(C)=C/[C@@H](NP(=O)(c1ccccc1)c1ccccc1)c1ccccc1	0	0	3	10	0	91*
O=[N+]([O-])c1cc(O)c(O)c([N+](=O)[O-])c1	1	.	-12	-3	0	.
CCc1ccc(N2C(=O)NC(=O)C(CCc3ccncc3)(CCc3ccncc3)C2=O)cc1	2	-1	4	14	0	15
C=CCCC1(C2=CCCCC2)C(=O)NC(=O)NC1=O	0	.	15*	.	0	.
CN(Cc1cccc(-c2ccncc2)c1)C(=O)Oc1ccccc1Cl	47	.	.	.	0	.
NC(N)=N/N=C/c1ccc(N(c2ccccc2)c2ccccc2)cc1	1	.	22*	.	-1	.
COC(=O)c1c(N)n(Cc2ccc(OC)cc2)c2nc3ccccc3nc12	0	-1	-13	26	2	71*
CCC1(c2ccccc2)C(=O)NC(=S)NC1=O	-1	.	11*	.	0	.
CCOC(=O)C(=CNc1ccc(C(O)(C(=O)OCC)C(F)(F)F)cc1C)C(=O)OCC (centres undefined)	4	9	-3	90*	0	1
Cc1cccc(C)c1OC(=O)Cc1ccccc1	2	-7	-1	24	-1	-6
CCOC(=O)[C@]1(C#N)[C@@H]2C=CC(C(C)=O)=CN2[C@@H](C(N)=O)[C@@H]1c1ccsc1	-1	71*	-3	-39	-1	-7
Cc1ccc(/C=C2/C(=O)NC(=O)N(Cc3ccc(F)cc3)C2=O)o1	.	-22	.	89*	.	.
Cn1c(O)c(C=NC2CCCCC2)c(=O)[nH]c1=S	2	14	-2	16	-1	-6
Oc1ccc(C[C@H]2NCCc3cc(O)c(O)cc32)cc1O	1	.	0	.	1	.
Cc1cc(NC(=O)COC(=O)c2c(C)nn(Cc3ccccc3)c2C)no1	0	-13	-1	14	-1	8
CC1CCC(C(C)C)C(OC(=O)Cn2c(COc3ccccc3)[n+](C)c3ccccc32)C1 (centres undefined)	39	-13	-3	92*	-1	.
Cc1ccc(OCC(=O)N2CCN(C3CCC(c4ccccc4)CC3)CC2)cc1 (centres undefined)	0	-1	2	93*	-2	-26
O=C(Oc1c(Cl)cc(Cl)c2ccccc12)N1CCCCC1	0	-30	2	77*	-1	73*
O=c1c2ccccc2nc(Cc2ccccc2)n1-c1cccc(O)c1	0	7	1	17	0	-3
O=C1NC(=O)C(CCc2ccncc2)(Cc2cccc(Cl)c2Cl)C(=O)N1c1ccc(Br)cc1 (centres undefined)	7	8	-4	34	0	75*
CCOc1cc2c(cc1OCC)-n1cccc1C(c1cccc(F)c1F)NC2 (centres undefined)	0	.	10*	.	-1	.
SMILES	MPTP inh	EBV gp42 inh	GRIN3A LBD mod	CHOP inhibitor	TbMetRS inhib	WT yeast gro inh
COc1cc(/C=C/[N+](=O)[O-])ccc1OC(=O)c1cccnc1	9	.	-1	.	0	.
O=C(Nc1ccc(F)cc1)N1CC2CC(C1)c1cccc(=O)n1C2 (centres undefined)	-1	-15	0	-21	0	73*
CCC(C)N1C(=O)/C(=C\c2ccc(N3CCCCCC3)cc2)C(=O)NC1=S (centres undefined)	-19	-9	4	71*	-1	47
Cc1cccc(N2C(=O)NC(=O)/C(=C\C=C\c3ccco3)C2=O)c1	1	-177	0	18	0	.
Cn1c(O)c(C=Nc2ccc(Cl)cc2)c(=O)n(C)c1=O	1	-12	0	-5	-1	14
CCCCNC(=O)c1c(N)n(CCCOC)c2nc3ccccc3nc12	7	1	-10	93*	2	17
O=C(Nc1ccccc1)N1CC2CC(C1)c1cccc(=O)n1C2 (centres undefined)	-2	3	1	12	0	-2
CCOC(=O)C(O)(c1ccc(N(CC)S(=O)(=O)c2ccc(C)cc2)cc1)C(F)(F)F (centres undefined)	0	-14	-11	64	-1	24
